# GRK2 aptamer HTS: human GRK2 inhibition via aptamer displacement; P25098; bead flow cytometry, FAM-aptamer displacement from GRK2; inhibition of aptamer binding, % at 10 µM; 0.59% of 330,000 active;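 active = inhibition of aptamer binding above 40%, roughly 3 SD of noise, on plates passing a quality check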;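 note: median bead fluorescence of bound FAM aptamer so fluorescent compounds give negative values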
# GASC-1 inh: inhibitors of human GASC-1 (JMJD2C) demethylase; inhibition, % at 2.35 µM; Q9H3R0; GST-JMJD2C(1-420) H3K9me3 demethylation, DELFIA europium; 0.069% of 330,000 active; AID 2099;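 active = more than half of a compound's replicate wells show inhibition beyond 50%, single wells judged on their own value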;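 note: signal counts dimethyl H3K9 product captured on neutravidin plate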
# Target sequence (Q9H3R0 1-420 limits assumed): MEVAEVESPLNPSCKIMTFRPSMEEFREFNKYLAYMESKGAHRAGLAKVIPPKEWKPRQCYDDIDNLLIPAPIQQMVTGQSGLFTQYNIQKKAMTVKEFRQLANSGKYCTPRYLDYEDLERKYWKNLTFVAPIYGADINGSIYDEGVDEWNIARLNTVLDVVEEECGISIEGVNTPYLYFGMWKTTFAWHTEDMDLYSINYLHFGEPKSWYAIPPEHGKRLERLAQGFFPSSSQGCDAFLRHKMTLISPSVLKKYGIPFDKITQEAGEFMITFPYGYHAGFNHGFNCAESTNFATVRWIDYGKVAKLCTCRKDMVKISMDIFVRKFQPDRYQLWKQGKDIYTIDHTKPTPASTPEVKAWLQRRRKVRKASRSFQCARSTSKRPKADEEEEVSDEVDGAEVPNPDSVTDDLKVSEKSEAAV
# VLA-4 inh: inhibition in a human VLA-4 binding assay | VLA-4 expressing cells, ligand binding flow cytometry | 0.2% of 330,000 active | inhibition, % (about 7 µM as worked out from the volumes in the protocol); in the data active = inhibition above about 50%
# proCasp3 act: procaspase-3 (human) activation. recombinant procaspase-3 D3A, Ac-DEVD-pNA absorbance 405 nm. activation, % at 8.5 µM. 0.11% of 330,000 active;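 active = activation above the mean of all tested compounds plus 3 SD, cut at about 21% in these data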
# Target sequence (P42574 whole entry D9A/D28A/D175A): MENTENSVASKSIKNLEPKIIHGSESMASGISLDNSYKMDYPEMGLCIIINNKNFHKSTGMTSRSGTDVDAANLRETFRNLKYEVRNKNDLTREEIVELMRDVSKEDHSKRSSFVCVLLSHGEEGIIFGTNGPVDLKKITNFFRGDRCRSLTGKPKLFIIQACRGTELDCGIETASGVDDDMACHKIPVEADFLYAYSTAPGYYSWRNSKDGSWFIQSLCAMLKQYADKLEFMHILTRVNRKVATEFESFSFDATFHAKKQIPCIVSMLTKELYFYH
#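 Assay system: Procaspase-3 D3A mutant, all three cleavage aspartates alanine. Buffer or medium: Zinc-free HEPES saline buffer with Triton X-100. Times: 1 h compound preincubation, 2 h substrate hydrolysis at 25 °C. Measured by: 405 nm absorbance of p-nitroaniline, reads at 0 and 120 min. Read-out basis: percent activation relative to control range. Replicates: singlicate.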
# Hep lipid drop: modulators of hepatic lipid droplet formation; AID 1656; inhibition, % at 6.5 µM; AML12 mouse hepatocytes, oleate lipid droplets, BODIPY imaging; 0.4% of 240,000 active;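 active = lipid droplet intensity inhibited by at least 50%, with more than 500 cells counted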
#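 Assay system: AML12 hepatocytes (mouse); Probe or stimulus: oleic acid at 100 µM to induce lipid droplet formation; Dosing: compound at 6.5 µM only; Schedule: compound with oleate, overnight; Detection: fluorescence imaging, 20x objective, two fields per well; Measure: % inhibition of lipid droplet signal.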
# procasp7 counter: activates human procaspase-7, counter-screen for procaspase-3 activators | P55210 | recombinant procaspase-7, Ac-DEVD-pNA absorbance 405 nm; D23A/D198A/D206A triple mutant, cannot self-cleave; scale: DMSO 0, 5 µM enzyme 100 | activation, % at 8.5 µM | 0.093% of 330,000 active;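 active = percent activation above the screen-wide mean plus 3 SD, cut at about 25% in these data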
#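 buffer or medium = Zinc-free HEPES/NaCl buffer, pH 7.4 | material = Procaspase-7 triple mutant (PC-7 D3A) | input = 2 µM procaspase-7 mutant as dispensed | signal = Epi-absorbance of released pNA at 405 nm, two timepoints | timing = 1 h preincubation, 2 h reaction | replicates = singlicate compound testing | evaluation = % activation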
# GRK2 CP1: human GRK2 inhibition confirmation, cherry pick 1. shares compounds with GRK2 aptamer HTS. bead-bound GRK2, FAM-aptamer displacement, flow cytometry. aptamer displacement, % at 10 µM. 4% of 2,000 active;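 active = aptamer displacement above 40%, near three times the noise of non-fluorescent compounds, on plates passing quality checks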;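 note: negative values mostly reflect intrinsic compound fluorescence rather than true enhancement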
# Aptamer quench SP: quenches fluorescent RNA aptamer, GRK2 hit artifact; shares compounds with GRK2 aptamer HTS; 2,000 tested, under 10 active; fluorescence response (% of DMSO), % at 10 µM; Carboxyfluorescein RNA aptamer on beads, flow cytometry quenching; active compounds read low;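 active = compounds that quench the bead-bound fluorescent RNA probe, cutting fluorescence to under half of the solvent control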;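 note: counterscreen run without GRK2 so only probe quenching by compound is measured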
# GRK2 CP2: human GRK2 inhibition confirmation, cherry pick 2; AID 504782; 360 tested, under 10 active; bead-bound GRK2, FAM-aptamer displacement, flow cytometry; inhibition of aptamer binding, % at 10 µM; shares compounds with GRK2 aptamer HTS;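 active = inhibition of aptamer binding above 40%, about triple the noise seen with nonglowing compounds, on plates passing quality control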;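 note: negative values mostly come from compounds that fluoresce themselves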
# FAM quench SP: aptamer fluorescence quenching in GRK2 counter-screen. carboxyfluorescein RNA aptamer beads, flow cytometry quenching; active compounds read low. 360 tested, under 10 active. AID 588494. fluorescence response vs DMSO, % at 10 µM. shares compounds with GRK2 aptamer HTS;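 active = response vs DMSO under 50%, meaning signal dropped by over half, treated as fluorescence quencher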;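 note: labelled aptamer on streptavidin beads without GRK2 as a quench counter-screen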
# A number is an active result; - = inactive; . = not tested or not shown. Sampled rows, rich in hits. Any-hit rate of the full collection: about 1.3%.
SMILES,GRK2 aptamer HTS,GASC-1 inh,VLA-4 inh,proCasp3 act,Hep lipid drop,procasp7 counter,GRK2 CP1,Aptamer quench SP,others
C=CCNC(=O)/C(=C/c1cccc([N+](=O)[O-])c1)NC(=O)c1ccccc1,46,-,-,-,-,-,-,-,
Cc1cccc(NC(=O)C2CCCN(S(=O)(=O)c3c(C)nn(C)c3C)C2)c1 (stereo unspecified),-,-,-,-,.,-,.,.,
Nc1ncnc2sc3c(c12)CCNC3,-,-,-,-,.,-,.,.,
COc1cc(C(N)=O)cc(Br)c1OCc1ccccc1,100,-,-,-,-,-,.,.,GRK2 CP2=-;FAM quench SP=-
CN1Cc2sc(N)c(C#N)c2CC1(C)C,52,-,-,-,.,-,-,-,
CCc1nnc(NC(=O)CCS(=O)(=O)c2ccccc2)s1,-,-,-,-,-,-,-,-,
CCCCN(C)C(=O)CNC(=O)c1nn(-c2ccc(OC)cc2OC)c(=O)c2ccccc12,-,-,-,-,-,-,-,-,
CN(CC(=O)Nc1ccc(N2CCOCC2)cc1)C(=O)CCc1ccccc1Cl,-,-,-,-,.,-,-,-,
CCOc1ccc(-n2nc(C(=O)NCCOC)c3ccccc3c2=O)cc1,-,.,-,-,-,-,.,.,
CCCn1cc(SCC(=O)NCC2CCCO2)c2ccccc21 (stereo unspecified),-,-,-,-,-,-,.,.,
C[C@]12C=CC(=O)C=C1CC[C@@H]1C2C(O)C[C@@]2(C)C1CC[C@]2(O)C(=O)COC(=O)CCC(=O)NC(CC(=O)O)C(=O)O (stereo partly specified),-,-,-,-,.,-,.,.,
CCn1cc(C(=O)NCCc2ccc(OC)cc2)c(=O)c2ccc(C)nc21,-,-,-,-,-,-,.,.,
O=C1CN(C(=O)c2ccccn2)c2ccccc2N1,-,-,-,-,.,-,.,.,
Cn1ccnc1C(OC(=O)c1ccccc1)C(F)(F)F (stereo unspecified),-,-,-,-,-,-,-,-,
Cc1ccc(C)c(NC(=O)CN2C(=O)NC(C)(c3ccc4c(c3)OCCO4)C2=O)c1 (stereo unspecified),-,-,-,-,.,-,.,.,
Cc1oc(-c2cccc(Cl)c2)nc1CN1CCCC(C(=O)NCc2ccco2)C1 (stereo unspecified),-,-,-,-,.,-,-,-,
CN1C2=CC=CC=CC2=[N+](C)C12C([N+](=O)[O-])=CC(=[N+]([O-])[O-])C=C2[N+](=O)[O-] (stereo unspecified),48,-,-,-,-,-,-,-,
CCOc1ccc(NC(=O)C2CCCN2S(=O)(=O)c2ccc3c(c2)C(C)(C)C(=O)N3C)cc1 (stereo unspecified),48,-,-,-,-,-,-,-,
CCOC(=O)Cn1c(=NC(=O)C(C)(C)C)sc2cc([N+](=O)[O-])ccc21,52,-,-,-,-,-,.,.,GRK2 CP2=-;FAM quench SP=-
Nc1c2c(nc3sc4c(c13)CCCC4)CCCCCC2,83,-,-,-,-,-,-,-,
Cc1cc(S(=O)(=O)N2CCCCC2CCNC(=O)C(=O)NCC2CCCO2)ccc1F (stereo unspecified),-,-,-,-,.,-,.,.,
Cc1cccc(C(=O)OCC(=O)N(C)CC(=O)Nc2ccc(Cl)c(C(F)(F)F)c2)c1,-,-,-,-,.,-,.,.,
O=C(Cn1cnc2c(nnn2Cc2ccccc2F)c1=O)OCc1ccccc1,82,-,-,-,.,-,-,-,
Cn1cnc(Sc2ncnc3nc[nH]c23)c1[N+](=O)[O-],96,-,-,-,-,-,-,-,
S=C1N(c2ccccc2)CN(C2CCCCC2)CN1c1ccccc1,-,-,-,-,-,-,.,.,
SMILES,GRK2 aptamer HTS,GASC-1 inh,VLA-4 inh,proCasp3 act,Hep lipid drop,procasp7 counter,GRK2 CP1,Aptamer quench SP,others
CCc1nnc(NC(=O)c2cccc(S(=O)(=O)N3CCCCC3)c2)s1,95,-,-,-,-,-,.,.,GRK2 CP2=-;FAM quench SP=-
Cc1cccc(NC(=O)CCS(=O)(=O)c2ccccc2)n1,-,-,-,-,-,-,-,-,
O=C(NC(=S)NCc1cccnc1)c1ccccc1,100,-,-,-,-,-,.,.,GRK2 CP2=-;FAM quench SP=-
O=C(OCC(=O)N1CCN(S(=O)(=O)c2ccccc2)CC1)C1CCC1,59,-,-,-,.,-,.,.,GRK2 CP2=-;FAM quench SP=-
O=S(=O)(c1ccccc1OC(F)(F)F)N1CCN(c2ccnc3cc(Cl)ccc23)CC1,77,-,-,-,-,-,.,.,GRK2 CP2=-;FAM quench SP=-
Cc1cc(C(=O)NNC(=O)CN2C(=O)NC3(CCCCC3)C2=O)c(C)o1,-,-,-,-,.,-,.,.,
CC(=O)Oc1ccc(C(=O)[C@H]2[C@H]3C(=O)N(c4cccc5ccccc45)C(=O)[C@H]3[C@@H]3C=CC=NN32)cc1,73.0,-,-,-,-,-,.,.,GRK2 CP2=-;FAM quench SP=-
CN(c1ccccc1)S(=O)(=O)c1cccc(NC(=O)Cc2n[nH]c(=O)c3ccccc23)c1,-,-,-,-,.,-,.,.,
CCCC(C)c1nnc(NC(=O)CCS(=O)(=O)c2ccccc2)s1 (stereo unspecified),-,-,-,-,-,-,-,-,
C[C@]12C=CC(=O)C=C1CC[C@@H]1[C@@H]2C(=O)C[C@@]2(C)[C@H]1CC[C@]2(O)C(=O)COC(=O)CCC(=O)O,78,-,-,-,-,-,-,-,
Cc1c(NC(=O)c2ccc(S(=O)(=O)N(C)C)cc2)cccc1-n1cnnn1,94,-,-,-,.,-,-,-,
COCCn1c(=S)[nH]c2cc(C(=O)N3CCN(Cc4ccc5c(c4)OCO5)CC3)ccc2c1=O,45,.,-,-,.,-,-,-,
CC(=O)NN1CCc2cc3ccc(C)cc3nc21,90.0,-,-,-,-,-,-,-,
CC(=O)c1cccc(Nc2c3c(nc4ccccc24)CCC3)c1,-,-,-,-,-,-,.,.,

# Assay outcomes as filed in PubChem BioAssay.
